Screening results deposited in PubChem BioAssay by several laboratories.
Most compounds without a hit are left out; they make up all but 2.1% or so of the library.
m-calpain inh: calpain II (pig) inhibition. hit rate 0.37% among 220,000. inhibition, % at 16 µM. purified calpain II, fluorogenic peptide substrate, 30 min. AID 1236;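 active means inhibition above about 50%, limit read from the data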
L929 necroptosis: L929 zVAD cell death inhibition | hit rate 0.38% among 220,000 | AID 1377 | L929 zVAD necroptosis rescue, ATP luminescence, 24 h; with zVAD 60 µM | viability rescue, % at 10 µM;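 active means activation, scaled between plate controls, above about 75%, limit read from the data; inactive means activation under that limit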;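 further: 0% = zVAD with DMSO and 100% = DMSO alone without zVAD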
Pf gametocyte: P. falciparum stage V gametocyte viability inhibition; P. falciparum stage V gametocytes, ATP luminescence, 24 h; AID 743093; hit rate 0.065% among 150,000; inhibition, % at 10.9 µM;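 active means inhibition above the mean plus 3 SD of compounds within the control limits, set per campaign, cut at about 38% in these data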;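 further: 0% = DMSO wells and 100% = medium only without gametocytes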
TNF death inh: inhibitors of TNF-alpha induced necroptosis in Jurkat FADD-/- cells; Jurkat FADD-/- TNF necroptosis rescue, ATP luminescence, 24 h; 0 = TNF only, 100 = no-TNF cells; activation (protection from cell death), % at 10 µM; hit rate 0.068% among 220,000;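 active means activation, meaning protection from cell death, of at least 50% relative to plate controls; inactive means activation below 50%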;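 further: necroptosis triggered by 40 ng/mL TNF-alpha added together with compound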
RBBP9 inhibitor: inhibitors of human serine hydrolase RBBP9 | O75884 | recombinant RBBP9, FP-Rh probe fluorescence polarization | inhibition, % at 7.94 µM | hit rate 0.2% among 220,000 | AID 1515;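 active means inhibition above the campaign mean of all tested compounds plus 3 SD, cut at about 14% in these data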;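 further: plate controls were DMSO wells with RBBP9 for no effect and wells lacking RBBP9 protein for full effect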
Target sequence (O75884 whole entry, looked up): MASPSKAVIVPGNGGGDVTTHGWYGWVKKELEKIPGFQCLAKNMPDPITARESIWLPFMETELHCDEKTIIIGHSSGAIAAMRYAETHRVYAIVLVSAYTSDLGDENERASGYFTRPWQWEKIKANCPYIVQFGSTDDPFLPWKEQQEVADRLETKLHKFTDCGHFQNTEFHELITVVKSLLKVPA
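System: RBBP9 protein / Quantity: 2.5 µM RBBP9 dispensing solution, before mixing / Also added: Serine-hydrolase probe FP-Rh, 375 nM pre-mixing / Dosing: 7.94 µM single dose, 0.794% DMSO / Timing: enzyme-compound preincubation 30 min, then probe labeling 45 min, 25 °C / Signal: FP readout at 525/598 nm / Controls: DMSO-treated enzyme wells and wells lacking RBBP9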
Wee1 stabilizer: human Wee1 degradation inhibition, primary screen; P30291; HeLa Luc-Wee1K328M stability, luciferase luminescence; 100% = proteasome inhibitor MG132 effect; reporter increase, % at 5 µM; hit rate 1.2% among 220,000;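 active means activation above the mean of all tested compounds plus 3 SD, set per screening run, cut at about 8.8% in these data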;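 further: cells exposed to compound for 20 h before luminescence read; 0% = DMSO alone and 100% = MG132 at 30 µM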
* = called active by the depositor; x = no result shown.

SMILES | m-calpain inh | L929 necroptosis | Pf gametocyte | TNF death inh | RBBP9 inhibitor | Wee1 stabilizer
Cn1cc(Br)c(C(=O)n2cc(Br)cn2)n1 | -29 | 0 | 11 | 0 | 10 | 2
CCOC(=O)c1ccc(CC(=O)c2oc3cc(O)ccc3c2C)o1 | -74 | 0 | 10 | 0 | -3 | 10*
C/C(Cl)=C/CN1C(=O)C2C3C=CC(C3)C2C1=O (stereo not drawn) | -2 | 4 | -31 | 68* | -7 | 2
Cc1cc(Oc2ccc(-c3ccccc3)cc2)n2ncnc2n1 | 11 | 0 | 13 | -5 | -5 | 4
O=C(NC(=S)NCC1CCCO1)c1ccccc1 (stereo not drawn) | -4 | 0 | -2 | 1 | 1 | 9.0*
Fc1cccc(NC(=S)NCCN2CCOCC2)c1 | 21 | -1 | -14 | -3 | -4 | -1
CN(Cc1ccccn1)C(=O)CC1C(=O)NCCN1Cc1cccc(Oc2ccccc2)c1 (stereo not drawn) | -19 | -1 | -12 | 0 | 6 | -1
COCCCN1CN=C(Nc2nc3ccccc3o2)NC1 | 17 | 5 | 11 | 1 | -5 | -1
Cc1ccc(-c2cc(C(=O)N/N=C/c3cccnc3)n[nH]2)o1 | -4 | 2 | x | 0 | 2 | -2
c1ccc2c(C3=NNC(=NC4CCCCC4)SC3)c[nH]c2c1 | 75* | 1 | 0 | 3 | -2 | 7
Oc1ccccc1-c1cc(-c2ccc3c(c2)OCCO3)n[nH]1 | 54* | 49 | x | -2 | -4 | 3
Cc1ccc(N(C(=O)CCl)C(C(=O)NC2CCCCC2)c2cccnc2)cc1C (stereo not drawn) | 102* | 4 | -29 | -13 | -9 | -3
Cc1c(NC(=O)Nc2cc(F)c(F)cc2Cl)c(=O)n(-c2ccccc2)n1C | x | x | 8 | x | x | x
CC(NC(=O)COC(=O)c1ccc([N+](=O)[O-])s1)c1ccccc1 (stereo not drawn) | 10 | 1 | x | 1 | -3 | 8.9*
Cn1nc(-c2ccc(C(=O)NCC3CCCO3)cc2)c2ccccc2c1=O (stereo not drawn) | x | 0 | 15 | -4 | 4 | 5
c1ccc(Oc2ccc(-c3ccnc4ncnn34)cc2)cc1 | 68* | 1 | 6 | -4 | -1 | 6
CNC(=S)NNC(=O)c1sccc1OCc1ccc(Cl)cc1Cl | 3 | 0 | 9 | 0 | -4 | 1
COc1cccc(CNC(=O)C2CCN(Cc3cnn(-c4ccccc4)c3-n3cccc3)CC2)c1 | 42 | 0 | x | 1 | -1 | 8.9*
COc1ccc(Cc2nnc(NC(=O)c3ccc(OC(C)=O)cc3)s2)cc1OC | x | x | -10 | x | x | x
Cc1cc(C(=O)Nc2ccc(N3CCCCC3)cc2)no1 | 21 | 2 | -14 | 5 | -6 | 9.1*
O=C(Cn1nc(Cc2ccncc2)c2ccccc2c1=O)Nc1cccnc1Cl | 8 | 0 | 23 | 0 | 3 | 1
C=C(C)COc1ccc(-c2[nH]ncc2Oc2ccccc2OC)c(O)c1 | 27 | 1 | 3 | 1 | -7 | -1
O=C(c1ccc(N2CCCC2=O)cc1)N1CCN(c2ccccc2)CC1 | 22 | 0 | x | -2 | -3 | 2
O=C(Nc1nc2ccccc2[nH]1)c1ccc(Br)o1 | -10 | 68 | 1 | -5 | -4 | 1
CCOC(=O)Nc1c(O)ccc2oc(C)c(-c3ccccc3)c12 | 23 | 0 | 9 | 0 | -9 | 0
SMILES | m-calpain inh | L929 necroptosis | Pf gametocyte | TNF death inh | RBBP9 inhibitor | Wee1 stabilizer
COc1cc(SC)ccc1C(=O)NCCOc1ccc(F)cc1 | 25 | 1 | x | 2 | -6 | 10*
NC(=O)c1ccc(-n2nnnc2Oc2ccccc2C(=O)N2CCOCC2)cc1 | 51* | 0 | -34 | -3 | -7 | -2
O=C(CNC(=O)c1ccc2c(c1)OCCO2)N/N=C/c1ccc(O)cc1O | -76 | 3 | -1 | -3 | -2 | -1
COc1ccc(N2C(=O)C(CC(=O)Nc3ccccc3)N(Cc3ccccn3)C2=S)cc1 (stereo not drawn) | 1 | 0 | -9 | 0 | -1 | 9.1*
O=C(NC1(C(F)(F)F)NC(=O)N(Cc2ccccc2)C1=O)c1cccs1 (stereo not drawn) | x | 0 | 26 | -2 | -8 | 7
CCOC(=O)c1oc2cc(O)ccc2c(=O)c1-c1csc(C)n1 | -3 | 0 | x | -2 | -8 | -3
O=C(NNC(=O)C1CC1c1ccccc1)Nc1ccccc1 (stereo not drawn) | 1 | 1 | -16 | 1 | -2 | -3
CCOc1ccc(S(=O)(=O)N2CCCCC2)c(C)c1C | 57* | 0 | -3 | -1 | -6 | -1
Cc1cc(C(=O)N/N=C/c2ccc[nH]2)no1 | 39 | 0 | x | 2 | -10 | -2
CCCCCn1c(=O)[nH]c2cc(C(=O)NCCCN(C)Cc3ccccc3)ccc2c1=O | -22 | 1 | 21 | 0 | -7 | 4
Cc1cccc(OCc2n[nH]c(=S)n2C2CCCCC2)c1 | 61* | x | 18 | -2 | -5 | 0
COc1ccc(/C=N/NC(=O)c2cc(C3CC3)[nH]n2)cc1OC | 5 | 63 | 7 | 9 | -4 | 2
Cc1c(/C=N/NC(=O)C(C)(C)Oc2ccc(Cl)cc2)cnn1C | -16 | 1 | x | 0 | -8 | 9.9*
Cc1ccc(C(C(=O)NC2CCCC2)N(C(=O)Cc2cccs2)c2ccc3c(c2)OCCO3)cc1 (stereo not drawn) | -50 | 0 | 8 | -6 | -8 | -1
CCOC(=O)C(C)/C(C)=N\Nc1ccc([N+](=O)[O-])cc1[N+](=O)[O-] (stereo not drawn) | 52* | 0 | 24 | 0 | -2 | 0
CCCN1CN(CCc2ccccc2)CNC1=S | -13 | 1 | 29 | 4 | 14 | -3
CCCSc1nc(=S)n(Cc2ccccc2)c(C)c1C(C)=O | -14 | -1 | x | -5 | 0 | -1
